These results are taken from ChEMBL document CHEMBL1146772, “Design, synthesis, and structure-activity relationship of new isobenzofuranone ligands of protein kinase C” (Bioorg Med Chem Lett, 2004).

Structures are written as SMILES.

For assay [1], the target named is T1, Protein kinase C alpha type (Homo sapiens, UniProt P17252). Nature of the assay: Displacement of [3H]PDBu from PKC alpha at 100 uM; range 20 to 40. In short, it runs like this:
(§1)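 Competitive [3H]PDBu binding to recombinant human PKCα (Sf9-expressed), 4.3-4.8 nM, in 50 mM Tris-HCl pH 7.5 containing 4 mM CaCl2, 100 µg/mL sonicated phosphatidylserine, 4 mg/mL BSA and 10 nM [3H]PDBu. Incubation 2 h at 0 °C, then filtration on PEI-treated glass-fiber filters and scintillation counting. 10 µM TPA defined background/nonspecific binding. Ki derived using [3H]PDBu Kd 0.19 nM (Scatchard).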
In general terms: In a radioligand displacement assay an active substance lowers the binding of a labelled ligand.

Assay [2] has as its target T1, Protein kinase C alpha type. Nature of the assay: Binding affinity for protein kinase C alpha.
Assay [3] has the same target. Nature of the assay: Displacement of [3H]PDBu from PKC alpha at 100 uM. In short, it runs like this:
as §1

For assay [4] the target is unchanged. The experiment in a line: Displacement of [3H]PDBu from PKC alpha at 100 uM; range 0 to 20. Summed up:
as §1

Assay [5] has the same target. Nature of the assay: Displacement of [3H]PDBu from PKC alpha at 100 uM; range 60 to 80. Summed up: as §1
The target is the same in assay [6]. The experiment in a line: Displacement of [3H]PDBu from PKC alpha at 100 uM; range 40 to 60. In short, it runs like this: as §1

Molecule `CCCCCCCCCCCCOc1cccc2c1C(=O)O[C@@]2(CO)COC(C)=O` registered an inhibition in assay [1] of 35%. The Ki in assay [2] was 540 nM.

`C=CCOC(=O)Oc1cccc2c1C(=O)O[C@]2(CO)COC(C)=O` displayed an inhibition in assay [3] of 0%. Affinity in assay [2] was put at a Ki of 122 nM.

For the molecule `CC(=O)OC[C@@]1(CO)OC(=O)c2c(OCc3ccccc3)cccc21`, in assay [4], the inhibition stood at 9%. The Ki in assay [2] turned out to be 540 nM.

On to `CCCCCCCCCCOc1cccc2c1C(=O)O[C@@]2(CO)COC(C)=O`, for which the inhibition in assay [1] is 21%. The same molecule showed an inhibition constant (Ki) in assay [2] of 122 nM.

Take `CCCCCCCCCCCCOc1cccc2c1C(=O)O[C@]2(CO)COC(C)=O`: in assay [5], the inhibition came to 75%. For the same molecule, the inhibition constant Ki in assay [2] amounted to 540 nM.

`CCCCCCCCCCOc1cccc2c1C(=O)O[C@]2(CO)COC(C)=O` gave an inhibition in assay [6] of 59%. The molecule further displayed a Ki in assay [2] of 122 nM.

In assay [2], `CCCCCCCCCCCCOc1cccc2c1C(=O)O[C@@]2(CO)COC(=O)C(C)(C)C` showed a Ki of 122 nM.

One may read the inhibition as the share of the control response that was lost under treatment. A lower inhibition goes with a response near the control. As usually defined, the Ki is a dissociation constant, usually derived from enzyme kinetics or from competition with a known ligand. A lower Ki goes with a stronger hold on the target.
